Test results taken from ChEMBL document CHEMBL4266009, “One Step Beyond: Design of Substrates Spanning Primed Positions of Zika Virus NS2B-NS3 Protease” (ACS Med Chem Lett, 2018).
Blank lines part the entries; values can stand above or below the compound they belong to. Activity calls are given as the source filed them. The calls are words filed in the database; no cut-off is given here. Non-standard residues stand in square brackets, D forms with d. Residues, ends and D or L forms follow the SMILES beside them. Tyr(3-NO2) = N[C@@H](Cc1ccc(O)c([N+](=O)[O-])c1)C(=O)O; 2Abz = Nc1ccccc1C(=O)O

What was measured:
Zika virus [1] = assay: Substrate activity at recombinant ZIKV NS3 pro domain fused NS2B protease assessed as ratio of Kcat to Km in Tris-CHAPS-glycerol buffer at pH 7.4 after 30 mins
In short: (§1)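 Continuous fluorescence assay (Ex 320, Em 450 nm) in 10 mM Tris-HCl pH 7.4, 20% glycerol, 1 mM CHAPS at 37 °C; substrate (1.0×10-7 to 4×10^-5 M final) added to 1.64×10^-8 M NS2BLNNS3pro. Initial rates from linear portions, inner-filter corrected; KM and kcat from double-reciprocal Michaelis-Menten plots; triplicate, SD ≤20%.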

Zika virus [2] = assay: Substrate activity at recombinant ZIKV NS3 pro domain fused NS2B protease at pH 7.4 after 30 mins by fluorescence assay
In short: (§2)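 pH profile: NS2BLNNS3pro 1.64×10^-8 M with substrate 2.44×10^-5 M in citrate (pH 3.0), acetate (4.0, 5.0), MES (6.0), MOPS (7.0), Tris (7.4, 10.0) or HEPES (8.0); fluorescence increase followed at 37 °C over 30 min.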

Zika virus [3] = assay: Substrate activity at recombinant ZIKV NS3 pro domain fused NS2B protease at pH 3 to 6 after 30 mins by fluorescence assay; in short: as §2
[4] = Selectivity ratio of substrate activity at recombinant ZIKV NS3 pro domain fused NS2B protease to substrate activity at West Nile virus protease
Zika virus [5] = assay: Substrate activity at recombinant ZIKV NS3 pro domain fused NS2B protease assessed as Km in Tris-CHAPS-glycerol buffer at pH 7.4 after 30 mins; in short: as §1
Zika virus [6] = assay: Substrate activity at recombinant ZIKV NS3 pro domain fused NS2B protease assessed as Kcat in PBS at pH 7.4 after 30 mins
In short: (§3)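 Kinetic constants determined in PBS pH 7.4 with the recombinant NS2BLNNS3pro; cleavage followed by ABZ fluorescence (Ex 320, Em 450 nm) at 37 °C; initial rates fitted and KM, kcat obtained from double-reciprocal Michaelis-Menten plots.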

Zika virus [7] = assay: Substrate activity at recombinant ZIKV NS3 pro domain fused NS2B protease at pH 7.4
Zika virus [8] = assay: Substrate activity at recombinant ZIKV NS3 pro domain fused NS2B protease assessed as Km in PBS at pH 7.4 after 30 mins; in short: as §3
Zika virus [9] = assay: Substrate activity at recombinant ZIKV NS3 pro domain fused NS2B protease assessed as ratio of Kcat to Km in PBS at pH 7.4 after 30 mins; in short: as §3
Zika virus [10] = assay: Substrate activity at 6.86x10'-6M of recombinant ZIKV NS3 pro domain fused NS2B protease; settings: in the assay text read “6.86x10'-10M” for “6.86x10'-6M”
In short: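 Limit of detection: decreasing amounts of recombinant NS2BLNNS3pro titrated against substrate at 2.44 × 10^-5 M in PBS pH 7.4, 37 °C, 30 min; fluorescence read at 450 nm (Ex 320 nm); detection limit from fluorescence increase versus enzyme concentration; triplicate.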

Zika virus [11] = assay: Substrate activity at recombinant ZIKV NS3 pro domain fused NS2B protease by HPLC method
Zika virus [12] = assay: Substrate activity at recombinant ZIKV NS3 pro domain fused NS2B protease at pH 8 to 10 after 30 mins by fluorescence assay; in short: as §2
Zika virus [13] = assay: Substrate activity at recombinant ZIKV NS3 pro domain fused NS2B protease assessed as Kcat in Tris-CHAPS-glycerol buffer at pH 7.4 after 30 mins; in short: as §1

kcat/Km (Zika virus [1]): 1.1 ×10⁶ /M/s
Compound: CC(=O)N[C@H](CCCNC(=N)N)C(=O)N[C@@H](CCCCN)C(=O)N[C@@H](CCCN)C(=O)N[C@@H](CCCNC(=N)N)C(=O)Nc1ccc2c(CC(N)=O)cc(=O)oc2c1

Activity (Zika virus [2]): Active
Compound: CC(C)[C@H](NC(=O)c1ccccc1N)C(=O)N[C@@H](CCCCN)C(=O)N[C@@H](CCCCN)C(=O)N[C@@H](CCCNC(=N)N)C(=O)N[C@@H](C)C(=O)N[C@@H](C)C(=O)N[C@@H](CC(=O)O)C(=O)N[C@@H](Cc1ccc(O)c([N+](=O)[O-])c1)C(N)=O (H-[2Abz]VKKRAAD[Tyr(3-NO2)]-NH2)

Activity (Zika virus [2]): Active
Compound: CC(C)[C@H](NC(=O)c1ccccc1N)C(=O)N[C@@H](CCCCN)C(=O)N[C@@H](CCCCN)C(=O)N[C@@H](CCCNC(=N)N)C(=O)N[C@@H](C)C(=O)N[C@@H](C)C(=O)N[C@@H](CCC(=O)O)C(=O)N[C@@H](Cc1ccc(O)c([N+](=O)[O-])c1)C(N)=O (H-[2Abz]VKKRAAE[Tyr(3-NO2)]-NH2)

Activity (Zika virus [2]): Active
Activity (Zika virus [3]): inactive
Ratio [4]: 200
Km (Zika virus [5]): 1.23 µM
kcat (Zika virus [6]): 16.3 s⁻¹
kcat/Km (Zika virus [1]): 1.26 ×10⁸ /M/s
Activity (Zika virus [7]): Active
Km (Zika virus [8]): 6.97 µM
kcat/Km (Zika virus [9]): 2.32 ×10⁶ /M/s
Activity (Zika virus [10]): Active
Activity (Zika virus [11]): Active
Activity (Zika virus [12]): Active
kcat (Zika virus [13]): 151 s⁻¹
Compound: CC(C)[C@H](NC(=O)c1ccccc1N)C(=O)N[C@@H](CCCCN)C(=O)N[C@@H](CCCCN)C(=O)N[C@@H](CCCNC(=N)N)C(=O)N[C@@H](C)C(=O)N[C@@H](C)C(=O)N[C@@H](Cc1c[nH]c2ccccc12)C(=O)N[C@@H](Cc1ccc(O)c([N+](=O)[O-])c1)C(N)=O (H-[2Abz]VKKRAAW[Tyr(3-NO2)]-NH2)
